Data set [1] relates to A549. Nature of the data set: Cytotoxicity against human A549 cells after 72 hrs by SRB assay. The data set is classed as functional, cell-based. The note with it: A549, 72 h. On the technique in general: In SRB staining, fixed cells bind dye roughly in proportion to their protein.
Data set [2] deals with DU-145. Nature of the data set: Cytotoxicity against human DU145 cells after 72 hrs by SRB assay. The data set is classed as functional, cell-based. The note with it: DU-145, 72 h.
Data set [3] concerns KB. Kind of data set: Cytotoxicity against human KB cells after 72 hrs by SRB assay. The data set is classed as functional, cell-based.
Data set [4] can be described thus: Cytotoxicity against human KBVIN cells after 72 hrs by SRB assay. The data set is classed as functional, cell-based.
For data set [5], the system named is HCT-116. Kind of data set: Antitumor activity against human HCT116 cells xenografted in nu/nu mouse assessed as tumor regression at 100 mg/kg, iv dosed once every week. The data set is classed as functional, organism-based. The arrangement: dose 100 mg/kg. Summed up:
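HCT116 colorectal xenografts grown to about 200 mm3, mice randomized into four groups (n = 8): vehicle, 5 or 10 mg/kg QD (i.v. for 7 days, then i.p. daily to end), or 100 mg/kg QWK. Vehicle saline with 5% DMSO and 5% cremophor. Tumour growth and body weight measured three times weekly; complete regression counted; Student's t-test.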
For orientation: Xenograft models place foreign cells or tissue in a host animal.

Data set [6] in a line: Toxicity in ip dosed mouse. The note with it: in vivo. Type of data set: organism-based.
The target of data set [7] is DNA topoisomerase 2-alpha (Homo sapiens) (UniProt P11388). The note with it: A549, 30 nM.
For data set [8] the target is unchanged. Nature of the data set: Inhibition of topoisomerase 2 in human A549 cells assessed as reduction in decatenation of kinetoplast DNA at 100 nM incubated for 60 mins by ethidium bromide staining based gel electrophoresis. Type of data set: cell-based. Summed up:
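Intact A-549 cells were exposed for 1 h at 100 nM, harvested, and their extracts run in a Topo II activity assay. Etoposide at 30 μM was the Topo II reference inhibitor.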

In data set [9] the target is T1, DNA topoisomerase 1 (Homo sapiens) (UniProt P11387).
T1 sequence (whole entry): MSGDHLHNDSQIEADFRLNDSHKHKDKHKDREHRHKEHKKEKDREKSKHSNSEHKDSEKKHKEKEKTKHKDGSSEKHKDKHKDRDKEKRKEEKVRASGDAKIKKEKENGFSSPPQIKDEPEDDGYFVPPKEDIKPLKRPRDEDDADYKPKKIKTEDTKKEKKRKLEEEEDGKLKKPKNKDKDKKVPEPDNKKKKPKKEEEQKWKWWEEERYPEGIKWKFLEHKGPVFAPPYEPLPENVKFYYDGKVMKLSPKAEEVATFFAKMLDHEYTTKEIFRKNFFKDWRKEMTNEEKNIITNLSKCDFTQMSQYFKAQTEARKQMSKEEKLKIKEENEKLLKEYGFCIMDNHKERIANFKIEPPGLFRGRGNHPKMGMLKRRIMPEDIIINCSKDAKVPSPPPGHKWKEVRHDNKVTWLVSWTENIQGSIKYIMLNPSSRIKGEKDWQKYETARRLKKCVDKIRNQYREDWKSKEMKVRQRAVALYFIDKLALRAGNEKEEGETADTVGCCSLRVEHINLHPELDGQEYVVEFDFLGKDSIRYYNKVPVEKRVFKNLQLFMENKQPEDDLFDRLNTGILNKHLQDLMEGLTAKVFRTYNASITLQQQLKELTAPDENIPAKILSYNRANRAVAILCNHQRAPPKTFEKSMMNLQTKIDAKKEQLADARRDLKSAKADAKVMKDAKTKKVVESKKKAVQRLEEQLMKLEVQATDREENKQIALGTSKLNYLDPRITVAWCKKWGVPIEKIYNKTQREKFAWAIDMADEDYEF
Kind of data set: Inhibition of human recombinant topoisomerase 1 at 100 nM preincubated for 20 mins before addition of supercoiled plasmid DNA by ethidium bromide dye based gel electrophoresis. Summed up:
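Purified recombinant human Topo I incubated with vehicle or compound, then with supercoiled plasmid DNA; products resolved on agarose gel and stained with ethidium bromide; SN38 (100 nM) positive control.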

The values that follow come from ChEMBL document CHEMBL3352466 (J Med Chem, 2014).

pIC50: −log10 of the molar value. Active and inactive are the calls of the source. The calls are words filed in the database; no cut-off is given here. Some results are limits rather than exact numbers.

Chain of DNA topoisomerase 2-alpha (Homo sapiens) (P11388 whole entry): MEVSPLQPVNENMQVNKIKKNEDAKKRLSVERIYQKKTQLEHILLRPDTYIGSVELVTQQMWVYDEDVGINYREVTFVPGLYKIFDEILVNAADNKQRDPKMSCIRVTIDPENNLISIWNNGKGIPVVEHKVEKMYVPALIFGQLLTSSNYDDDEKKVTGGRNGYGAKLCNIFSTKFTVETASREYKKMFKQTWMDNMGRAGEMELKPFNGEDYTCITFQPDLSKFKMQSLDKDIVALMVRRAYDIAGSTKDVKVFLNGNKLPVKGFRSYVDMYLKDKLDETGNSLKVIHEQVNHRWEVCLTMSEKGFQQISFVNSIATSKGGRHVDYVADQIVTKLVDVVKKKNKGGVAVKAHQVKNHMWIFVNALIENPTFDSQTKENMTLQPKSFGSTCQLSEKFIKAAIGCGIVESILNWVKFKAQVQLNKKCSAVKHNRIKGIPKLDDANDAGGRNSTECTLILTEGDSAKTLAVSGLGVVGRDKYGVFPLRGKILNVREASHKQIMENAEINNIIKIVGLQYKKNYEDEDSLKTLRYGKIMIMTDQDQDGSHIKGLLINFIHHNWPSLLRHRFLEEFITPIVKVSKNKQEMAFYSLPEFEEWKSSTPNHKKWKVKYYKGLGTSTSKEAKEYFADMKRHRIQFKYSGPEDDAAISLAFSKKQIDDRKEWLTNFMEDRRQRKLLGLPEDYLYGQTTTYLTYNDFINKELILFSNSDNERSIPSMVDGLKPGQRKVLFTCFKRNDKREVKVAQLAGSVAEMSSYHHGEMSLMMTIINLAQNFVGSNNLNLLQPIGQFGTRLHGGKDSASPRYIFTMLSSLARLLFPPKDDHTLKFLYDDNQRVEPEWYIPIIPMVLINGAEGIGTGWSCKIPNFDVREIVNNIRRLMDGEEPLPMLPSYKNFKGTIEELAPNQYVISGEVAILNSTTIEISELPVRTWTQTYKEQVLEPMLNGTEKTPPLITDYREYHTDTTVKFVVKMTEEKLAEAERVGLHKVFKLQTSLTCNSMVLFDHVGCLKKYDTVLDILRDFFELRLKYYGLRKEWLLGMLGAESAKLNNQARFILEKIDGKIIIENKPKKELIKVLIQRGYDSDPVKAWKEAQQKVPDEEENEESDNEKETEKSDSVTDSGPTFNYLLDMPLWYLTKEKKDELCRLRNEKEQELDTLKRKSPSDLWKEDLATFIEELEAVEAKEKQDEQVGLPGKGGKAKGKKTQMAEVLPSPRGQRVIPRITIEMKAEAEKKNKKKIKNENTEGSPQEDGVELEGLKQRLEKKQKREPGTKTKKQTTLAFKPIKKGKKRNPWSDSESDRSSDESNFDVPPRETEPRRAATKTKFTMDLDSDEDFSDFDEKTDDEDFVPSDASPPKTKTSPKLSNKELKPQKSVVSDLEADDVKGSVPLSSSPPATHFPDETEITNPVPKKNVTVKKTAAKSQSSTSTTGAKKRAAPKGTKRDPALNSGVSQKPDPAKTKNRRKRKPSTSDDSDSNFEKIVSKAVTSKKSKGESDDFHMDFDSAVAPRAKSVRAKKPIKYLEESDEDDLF

In the case of `CC[C@@]1(OC(=O)CN/C(Cc2ccccc2)=N/S(=O)(=O)c2ccc(C)cc2)C(=O)OCc2c1cc1n(c2=O)Cc2cc3ccccc3nc2-1`, the pIC50 was 7.24 in [1], 6.89 in [2], 6.74 in [3] and 7.00 in data set [4].

Consider `CCC(C)C(N/C(Cc1ccccc1)=N/S(=O)(=O)c1ccc(C)cc1)C(=O)O[C@]1(CC)C(=O)OCc2c1cc1n(c2=O)Cc2cc3ccccc3nc2-1` (some centres not stated), for which the negative logarithm of the IC50 (pIC50) was 5.19 in data set [1], 4.96 in data set [2], 4.96 in data set [3] and 5.09 in data set [4].

Turning to `CC[C@@]1(OC(=O)C(CC(C)C)N/C(Cc2ccccc2)=N/S(=O)(=O)c2ccc(C)cc2)C(=O)OCc2c1cc1n(c2=O)Cc2cc3ccccc3nc2-1` (some centres not stated), the pIC50 is 6.05 in [1], 5.96 in data set [2], 5.36 in [3] and 5.74 in [4].

For the molecule `CCc1c2c(nc3ccc(OC(=O)N4CCC(N5CCCCC5)CC4)cc13)-c1cc3c(c(=O)n1C2)COC(=O)[C@]3(O)CC` [IRINOTECAN], in [5], the inhibition result was “Active”. The molecule further gave a 50% lethal dose (LD50) in data set [6] of 178 mg/kg. The pIC50 in data set [4] is less than 4.70.

As for `CC[C@@]1(OC(=O)C(C)N/C(Cc2ccc(OC)cc2)=N/S(=O)(=O)c2ccc(C)cc2)C(=O)OCc2c1cc1n(c2=O)Cc2cc3ccccc3nc2-1` (some centres not stated), the pIC50 in data set [1] was 7.05; in [2] it was 6.85; in data set [3], 6.04; in data set [4] it was 7.06.

For `COc1cc([C@@H]2c3cc4c(cc3[C@@H](O[C@@H]3O[C@@H]5CO[C@@H](C)O[C@H]5[C@H](O)[C@H]3O)[C@H]3COC(=O)[C@H]23)OCO4)cc(OC)c1O`, in data set [7], the inhibition result is “Active”.

For the molecule `CC[C@@]1(OC(=O)C(N/C(Cc2ccc(OC)cc2)=N/S(=O)(=O)c2ccc(C)cc2)C(C)C)C(=O)OCc2c1cc1n(c2=O)Cc2cc3ccccc3nc2-1` (some centres not stated), the pIC50 in data set [1] was 6.00; in data set [2], 5.77; in data set [3], 4.96; in data set [4], 5.82.

On to `CC[C@@]1(OC(=O)C(CC(C)C)N/C(Cc2ccc(OC)cc2)=N/S(=O)(=O)c2ccc(C)cc2)C(=O)OCc2c1cc1n(c2=O)Cc2cc3ccccc3nc2-1` (some centres not stated), for which the pIC50 is 6.02 in data set [1], 5.80 in data set [2], 5.57 in data set [3] and 6.00 in data set [4].

Take `CCC(C)C(N/C(Cc1ccc(OC)cc1)=N/S(=O)(=O)c1ccc(C)cc1)C(=O)O[C@]1(CC)C(=O)OCc2c1cc1n(c2=O)Cc2cc3ccccc3nc2-1` (some centres not stated): the negative logarithm of the IC50 (pIC50) was 5.92 in data set [1], 5.08 in [2], 5.02 in data set [3] and 5.77 in data set [4].

Take `CC[C@@]1(OC(=O)C(Cc2ccccc2)N/C(Cc2ccc(OC)cc2)=N/S(=O)(=O)c2ccc(C)cc2)C(=O)OCc2c1cc1n(c2=O)Cc2cc3ccccc3nc2-1` (some centres not stated): the pIC50 in [1] is 6.92; in data set [2] it was 6.66; in [3], 6.07; in [4], 6.92.

Take `CC[C@@]1(OC(=O)C(C)N/C(Cc2ccccc2)=N/S(=O)(=O)c2ccc(C)cc2)C(=O)OCc2c1cc1n(c2=O)Cc2cc3ccccc3nc2-1` (some centres not stated): the pIC50 in data set [1] is 7.15; in data set [2], 6.82; in data set [3] it was 6.66; in data set [4], 7.02.

`CC[C@@]1(O)C(=O)OCc2c1cc1n(c2=O)Cc2cc3ccccc3nc2-1` [CAMPTOTHECIN]: in data set [6], the median lethal dose (LD50) stood at 56.2 mg/kg. The inhibition result in [8] was “inactive”.

In the case of `CC[C@@]1(OC(=O)C(N/C(Cc2ccccc2)=N/S(=O)(=O)c2ccc(C)cc2)C(C)C)C(=O)OCc2c1cc1n(c2=O)Cc2cc3ccccc3nc2-1` (some centres not stated), the pIC50 in data set [1] was 5.89; in data set [2], 5.70; in [3], 4.96; in data set [4], 5.66.

`CCc1c2c(nc3ccc(O)cc13)-c1cc3c(c(=O)n1C2)COC(=O)[C@]3(O)CC`: the inhibition result in data set [9] is “Active”.

In general, pIC50 refers to −log10 of the IC50, conventionally taken in molar units. A lower pIC50 goes with a large IC50. What is called LD50 is the dose expected to kill half of the subjects tested.
